Assay outcomes deposited in PubChem by several laboratories.
CYP2C19 activ – increases human CYP2C19 enzyme activity; P33261; recombinant CYP2C19, luciferin-H EGE luminescence; stronger effect = higher value; 0 = fully inhibited enzyme, 1 = untreated enzyme; activation factor at 5 µM; 96,000 tested, under 10 active;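 active = activation factor of at least 2 at 5 µM in the primary screen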;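 note: 0 = wells with 2.5 mM tranylcypromine and 1 = vehicle-only wells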
Ecoli WT expand – growth inhibitors of E. coli BW25113 wild type. growth inhibition, % at 100 µM. AID 710. 98,000 tested, 0.15% active. OD600 absorbance;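 active = growth inhibition above about 50% at one test dose, limit read from the data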;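 note: growth measured after 20 h incubation at 37 °C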
CYP2C9 inhib – human CYP2C9 inhibition. CYP2C9 Supersomes, luciferin-H conversion, luminescence. 96,000 tested, 20% active. P11712. inhibition, % at 5 µM;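 active = blocking of liver enzyme CYP2C9 beyond about 50% at 5 µM, limit read from the data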
Target sequence (P11712 whole entry, looked up): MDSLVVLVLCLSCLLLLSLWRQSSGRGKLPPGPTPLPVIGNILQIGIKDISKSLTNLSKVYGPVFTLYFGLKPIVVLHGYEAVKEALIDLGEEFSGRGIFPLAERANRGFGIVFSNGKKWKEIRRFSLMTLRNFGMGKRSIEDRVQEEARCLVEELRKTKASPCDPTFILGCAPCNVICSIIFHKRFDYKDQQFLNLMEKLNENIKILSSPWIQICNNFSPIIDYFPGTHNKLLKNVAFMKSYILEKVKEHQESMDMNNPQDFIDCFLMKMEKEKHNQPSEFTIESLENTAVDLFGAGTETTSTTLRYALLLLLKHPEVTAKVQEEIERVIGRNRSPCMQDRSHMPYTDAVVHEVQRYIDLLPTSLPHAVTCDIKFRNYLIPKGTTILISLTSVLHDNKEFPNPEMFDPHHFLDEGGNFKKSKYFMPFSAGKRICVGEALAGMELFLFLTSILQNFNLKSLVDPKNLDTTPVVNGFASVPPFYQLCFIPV
tolC growth inh – growth inhibitors of E. coli BW25113 tolC mutant; 65,000 tested, 2.2% active; AID 573; OD615; growth inhibition, % at 10 µM (by protocol);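 active = growth inhibition at or above a cutoff equal to the mean over every tested compound plus 3 SD, cut at about 60% in these data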;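 note: growth measured after 20 h incubation at 37 °C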
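Test system – E. coli BW25113 ΔtolC::kan, tolC deletion mutant strain · Detection – OD at 615 nm · Buffer or medium – LB with kanamycin 50 µg/mL · Times – 20 h compound exposure of bacteria at 37 °C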
CYP2C9 activ – CYP2C9 (human) activation | P11712 | recombinant CYP2C9, luciferin-H conversion, luminescence; stronger effect = higher value; factor 1 = untreated enzyme, 0 = blocked | activation factor at 5 µM | 96,000 tested, 1.4% active;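 active = activation factor of 2 or more for CYP2C9 at a 5 µM dose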;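 note: 0 = sulfaphenazole-blocked wells and 1 = vehicle-only wells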
CYP2C19 inh – human CYP2C19 inhibition. P33261. CYP2C19 Supersomes, luciferin-H EGE luminescence, 30 min. inhibition, % at 5 µM. 96,000 tested, 21% active. AID 778;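 active = CYP2C19 inhibition above a set limit at 5 µM in the primary screen, cut at about 50% in these data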;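 note: plate controls were negative control wells for no effect and 2.5 mM tranylcypromine positive control for full effect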
Starred values were filed as active, the others as inactive; / = not tested or not shown; ! = not confirmed by another sample. Hits are enriched below; roughly 29% of the tested compounds scored in any of these assays.

SMILES	CYP2C19 activ	Ecoli WT expand	CYP2C9 inhib	tolC growth inh	CYP2C9 activ	CYP2C19 inh
O=C(Nc1ccc(OCC(=O)N2CCC(Cc3ccccc3)CC2)cc1)c1ccco1	0.1	3	87*	/	0.1	95*
COc1ccc(Br)cc1C1N2CC3(C)CN1CC(C)(C2)C3=O (stereo not given)	0.2	2	-5	/	1.1	77*
Cc1noc(C)c1COC(=O)c1cc2c(C)nn(-c3ccc(F)cc3)c2s1	1.1	/	13	-22	0.9	-11
Cc1ccc(C(=O)Nc2ncnc3sc4c(c23)CCCCC4)cc1	0.6	-2	21	/	0.8	36
CCOc1ccc(-c2cc(C(=O)O)c3ccccc3n2)c(OCC)c1	/	/	/	0	/	/
CCCC(CCC)C(=O)NNc1cc(=O)c2c(=O)n(C)c(=O)n(C)c2[nH]1	1	-7	16	/	0.8	-1
COC(=O)C1=C(C(=O)OC)SC2(S1)C(C(=O)OC)=C(C(=O)OC)SC1=C2c2cc(C)cc(C)c2NC1(C)C	0.3	-4	79*	/	0.2	67*
Cc1cc(NC(=O)COc2ccc(N(C)S(=O)(=O)c3ccccc3)cc2)no1	0.8	-5	55*	11	0.4	22
CCOC(=O)N1CCC(NC(=O)Cc2ccc(-n3c(=O)[nH]c4ccccc4c3=O)cc2)CC1	/	/	/	-14	/	/
O=C(CSc1nnc(-c2ccco2)n1Cc1ccco1)Nc1ccccc1	0.8	-5	64*	/	0.4	19
CCn1c(CSc2ncccn2)nnc1SCC(=O)N1CCc2ccccc21	0.9	6	-2	0	1	10
CSCCC(NC(=O)c1ccco1)C(=O)O (stereo not given)	1.1	4	-18	2	1.2	-6
Clc1ccccc1-c1nn2c(-c3ccccn3)nnc2s1	0.4	-5	14	20	0.9	60*
N#CC1=C(C2CC2)CC(c2ccccc2)C(C#N)=C1N (stereo not given)	0.4	-3	7	-5	0.9	57*
c1ccc(-c2nn3c(-c4ccncc4)nnc3s2)nc1	/	/	/	13	/	/
CC(C)=C1C2CC2C2C(C(=O)O)C12 (stereo not given)	1	-2	7	-2	0.9	0
CCOC(=O)c1c(=O)n(O)c2ccc(OC)cc2[n+]1[O-]	1	2	-4	/	1	-1
COc1ccc(C2Nc3ccccc3C(=O)N2Cc2ccco2)cc1CN1C(=O)c2ccccc2C1=O (stereo not given)	0.3	-13	85*	0	0.2	74*
O=C(Cc1cccs1)Nc1cccc(C(=O)Nc2ccco2)c1	0.5	10	78*	17	0.2	51*
O=C(CC(c1ccccc1)c1cc(Cl)ccc1O)N1CCOCC1 (stereo not given)	1.1	-1	-13	6	1.1	-14
COCC(C)n1c(-c2ccc3c(c2)NC(=O)CO3)csc1=Nc1ccc(OC(F)F)cc1 (stereo not given)	0.8	-5	69*	/	0.3	16
COCCCNC(=O)CSc1ccc(Cl)cc1	0.8	11	-5	-15	1.1	24
CCOC(=O)C1CCN(C(=O)Nc2ccc3nc(C)c(C)nc3c2)CC1	1	-6	1	-9	1	2
C/C(CCc1ccc2c(c1)OCO2)=N\N=C1\NC(=O)CC(C(=O)Nc2ccccc2)S1 (stereo not given)	0.8	-3	68*	/	0.3	22
COc1cccc(C(=O)CN(C(=O)c2ccc(Cl)c(Cl)c2)N2C(=O)c3ccccc3C2=O)c1	0.7	-5	41	/	0.6	30
SMILES	CYP2C19 activ	Ecoli WT expand	CYP2C9 inhib	tolC growth inh	CYP2C9 activ	CYP2C19 inh
COc1ccc2c(C=Nc3c(C)n(C)n(-c4ccccc4)c3=O)c(O)n(Cc3ccco3)c(=O)c2c1	0.4	-10	72*!	4	0.3	60*!
C=C(C)COc1ccc(-c2[nH]ncc2Oc2ccccc2OCC)c(O)c1	0	9	100*	100*	0	96*
CC(C)N1C(=O)CCC1C(=O)NCCc1ccc(Cl)cc1 (stereo not given)	/	/	/	-2	/	/
O=C(NCCCn1ccnc1)c1csc2ccccc12	0.1	12	87*	-7	0.1	87*
C=CCOc1cccc(C2C(C(=O)c3ccco3)=C(O)C(=O)N2CCN(CC)CC)c1 (stereo not given)	0.8	-5	-11	-12	1.1	17
O=C(Cn1cnc2c(nnn2Cc2ccc(Cl)cc2)c1=O)NCc1ccco1	/	-17	/	0	/	/
CO[C@H]1C[C@@H]2CC[C@@H](C)[C@@](O)(O2)C(=O)C(=O)N2CCCC[C@H]2C(=O)O[C@H]([C@H](C)C[C@@H]2CC[C@@H](O)[C@H](OC)C2)CC(=O)[C@H](C)C=C(C)[C@@H](O)[C@@H](OC)C(=O)[C@H](C)C[C@H](C)C=CC=CC=C1C	/	/	/	14	/	/
CC(C)NC(=O)CN(CCc1ccccc1)S(C)(=O)=O	0.2	3	11	-24	0.9	82*
Cc1cccc(-n2ccnc2SCC(=O)Nc2ccc3c(c2)OCCO3)c1	0.6	1	70*	32	0.3	45
Cc1cc(NCCCN2CCOCC2)n2ncc(-c3ccc(Cl)cc3)c2n1	1	-2	20	-15	0.8	0
COC(=O)C1=C(C)N(CCc2ccc(OC)c(OC)c2)C(=O)C1	0.4	-2	16	/	0.8	65*
O=C(NCCCN1CCOCC1)c1csc2c1CCCC2	1	-2	-21	-10	1.2	-5
c1ccc(Cc2nnc3sc(-c4ccc5c(c4)OCCO5)nn23)cc1	0.4	-3	76*	11	0.2	58*
CSc1nc2cc(S(=O)(=O)N3CCOCC3)ccc2s1	0	1	63*	5	0.4	99*
COc1ccc(CC(=O)OCC(=O)Nc2c(C)n(C)n(-c3ccccc3)c2=O)cc1	1.2	-2	-18	-7	1.2	-23
O=C(NCCc1ccccc1)c1ccncc1	0.2	6	38	-9	0.6	78*
CCN(CC)CCNC(=O)c1ccccc1C(=O)c1ncc[nH]1	0.9	0	21	-32	0.8	14
CC(C)(C)c1ccc(OC(=O)Cn2c(C(F)(F)F)nc3ccccc32)cc1	0.9	-1	16	/	0.8	9
COc1ccc(CNC(=O)CS(=O)Cc2nc(-c3ccccc3C)oc2C)cc1 (stereo not given)	0.1	0	75*	0	0.2	91*
Nc1nc2ccccc2n1CCOc1ccccc1Cl	0.4	28	30	20	0.7	56*
O=C(O)CCCC(=O)N1CCN(c2cccc(Cl)c2)CC1	0.9	1	-21	-6	1.2	6
CCc1ccccc1NC(=O)CC1S/C(=N\c2nccs2)N(CC)C1=O (stereo not given)	0	-4	97*	6	0	96*
CCN1C(=O)C2C(c3ccccc3F)NC(Cc3ccc(O)cc3)(C(=O)OC)C2C1=O (stereo not given)	0.9	2	0	-10	1	10
COC(=O)C1CCN(C(=O)c2cc(OC)c(OC)c(OC)c2)CC1	0.6	2	-15	-2	1.1	42
COc1ccc(CN(CCCN2CCOCC2)C(=O)Nc2cccc(Cl)c2)cc1OC	0.2	11	97*	11	0	80*
CC(C)CN1C(=S)SC(C)(C)C1n1oc(=O)n(-c2ccc(Cl)cc2)c1=O (stereo not given)	0.3	-4	88*	/	0.1	66*
